# Rows were chosen to be rich in hits. Some 2.6% of all compounds tested hit in one or more screens of this group.
# SR-BI uptake up: activators of SR-BI mediated DiI-HDL uptake, primary screen, ldlA[mSR-BI] CHO cells, DiI fluorescence; 3 h; 100 = double the neutral-control signal; activation, % at 12.5 µM; 320,000 tested, 0.096% active;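 active = mean replicate activation of at least 60% and every replicate at or above 60%; inconclusive = mean or all-replicate condition met, but not both; inactive = mean below 60% and not all replicates reaching 60%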;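 also: 0% = median plate neutral-control signal and 100% = twice that signal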
#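 Assay system: CHO ldlA[mSR-BI] cells, LDL receptor-null, SR-BI overexpressing; medium: Ham's F12 with 0.5% BSA, HEPES 25 mM, pH 7.4; also added: DiI-HDL 10 µg/mL; timing: 3 h uptake period with compound, 37 °C; signal: DiI fluorescence, bottom read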
# XiGFP reactiv: activators of inactive X chromosome reactivation, primary screen, imaging, XiGFP fibroblasts, GFP high-content imaging, set 2 | XiGFP mouse fibroblasts, % GFP-positive cells imaging, 3 d; cells co-treated with 5-aza-dC sensitizer; scaled so ellipticine positive control = 100% | 360,000 tested, 0.055% active | activation, % at 7.58 µM;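 active = mean normalized replicate activation at least 10% and every replicate at or above 10%; inconclusive = only one of the two criteria met; inactive = mean below 10% and not all replicates reach 10%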;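 also: 0% = median of on-plate neutral control wells and 100% = ellipticine 6 µM median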
#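 Material: XiGFP fibroblasts, SV40-immortalized; Buffer or medium: DMEM containing 5-aza-dC; Compound dosing: single point; Times: 3 days compound exposure.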
# PvdQ inh: P. aeruginosa PvdQ acylase inhibitors, primary screen, biochemical, fluorescence, plate reader and imaging, single point; purified PvdQ acylase; inhibition, % at 10 µM; 340,000 tested, 0.063% active; in the data active = inhibition above about 30%, passing the limit was not always enough; inconclusive = no clear call, values can overlap the other calls;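 also: 0% = vehicle neutral wells and 100% = reference inhibitor wells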
# dFosB act: activators of delta FosB homodimer, primary screen, biochemical, fluorescence polarization, TAMRA-CDK5 oligo, single point; Protein FosB (Mus musculus), P13346; purified delta FosB; percent of positive-control signal above neutral wells; activation, % at 25 µM; 340,000 tested, 0.99% active;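 active = mean activation above about 17%, with every replicate also reaching it, limit read from the data, passing the limit was not always enough; inconclusive = only one of the two conditions met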
# SR-BI DiI inh: inhibitors of SR-BI mediated HDL lipid uptake, primary screen, ldlA[mSR-BI] cells, fluorescence, single point; Scavenger receptor class B member 1 (Mus musculus), Q61009; AID 488896, 2010; 320,000 tested, 0.96% active; inhibition, % at 12.5 µM; ldlA[mSR-BI] CHO cells, DiI-HDL uptake fluorescence, 3 h;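 active = mean replicate inhibition of at least 70% and a set share of replicates each scoring 70 or more; inconclusive = meets just one of the two criteria; inactive = fails both criteria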;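 also: 0% = median of neutral control wells and 100% = median of positive control wells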
# Target sequence (Q61009 whole entry, looked up): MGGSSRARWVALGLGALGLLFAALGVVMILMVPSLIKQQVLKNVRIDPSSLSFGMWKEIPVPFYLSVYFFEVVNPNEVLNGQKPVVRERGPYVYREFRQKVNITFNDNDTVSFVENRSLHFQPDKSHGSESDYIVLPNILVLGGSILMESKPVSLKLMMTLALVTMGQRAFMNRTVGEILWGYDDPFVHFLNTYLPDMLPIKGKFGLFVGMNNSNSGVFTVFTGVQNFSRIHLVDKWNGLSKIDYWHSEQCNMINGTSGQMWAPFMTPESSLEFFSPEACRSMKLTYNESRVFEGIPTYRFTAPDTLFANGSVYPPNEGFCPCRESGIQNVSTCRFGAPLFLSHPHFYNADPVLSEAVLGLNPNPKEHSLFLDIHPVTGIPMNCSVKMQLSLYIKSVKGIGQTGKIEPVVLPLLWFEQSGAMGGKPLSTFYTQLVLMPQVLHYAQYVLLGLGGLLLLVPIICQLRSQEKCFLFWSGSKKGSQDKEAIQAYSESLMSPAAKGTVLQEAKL
# Ecoli rRNA inh: reduced GFP signal of wild-type E. coli, primary screen, bacterial rRNA inhibitor project, GFP/RFP fluorescence, OD600, single point. AID 720706, 2013. 350,000 tested, 1.6% active. GFP signal change (wild-type ribosome), % (concentration not given with the values). E. coli WT GFP vs humanized-ribosome RFP mutants, 24 h; stronger effect = lower value; DMSO median 0, no signal -100;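 active = significant combined selectivity score with lowered wild-type GFP, culture density cut under 30%, mutant RFP and density less affected; inactive = any of these conditions unmet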
# * = called active by the depositor; ? = inconclusive; . = not tested or not shown.
SMILES,SR-BI uptake up,XiGFP reactiv,PvdQ inh,dFosB act,SR-BI DiI inh,Ecoli rRNA inh
C[C@H]1CCCCO[C@H](CN(C)C(=O)CCC(F)(F)F)[C@@H](C)CN([C@@H](C)CO)C(=O)c2cc(NS(=O)(=O)c3ccccc3)ccc2O1,.,-1,.,.,.,-1
O=C(c1ccccc1)c1ccc(-c2ccc(O)cc2)cc1,-10,0,-14,-2,10,-28*
COc1ccc(NS(=O)(=O)c2nnc(NC(=O)c3ccccc3F)s2)cc1,-3,0,2,-2,3,-10*
NNC(=O)c1ccc(COc2ccc3c(c2)CCC3)cc1,-43,0,-1,-10,43,-26*
CCOC(=O)c1c(NC(=O)c2ccn(CC)n2)sc2c1CCCC2,-72,.,-5,-20,72*,.
COc1cc(/C=N/NC(=O)c2ccc(COc3ccccc3Cl)o2)cc(Br)c1O,8,0,-11,34*,-8,.
O=C(Nc1ccc(N2CCN(C(=O)c3ccco3)CC2)c(Cl)c1)c1cc2ccccc2o1,-82,.,-5,4,82*,.
Cc1cc2cc3c(cc2nc1SCC(=O)OC(C)C)OCO3,-78,.,-2,0,78*,.
Nc1ccc(N=Nc2ccccc2O)c(N)c1,.,0,.,.,.,-40*
CC(C)(c1ccccc1)c1ccc(OCC(O)CNC2CCN(Cc3ccccc3)CC2)cc1 (configuration not stated),20,1,-4,?,-20,-56
C[C@@H]1CN([C@H](C)CO)C(=O)CCCn2nncc2CO[C@@H]1CN(C)S(=O)(=O)c1ccc(Oc2ccccc2)cc1,.,0,.,.,.,3
CN(C)CCCN(C(=O)c1ccc(C(=O)c2ccccc2)cc1)c1nc2cc3c(cc2s1)OCO3,6,0,8,25*,-6,-54
Cc1cc(C)c2nc(NNC(=O)c3ccc(S(=O)(=O)N4CCCCC4)cc3)sc2c1,-76,0,-12,-9,76*,-12*
CC(=C/c1ccccc1)/C=N/NC(=O)c1nnn(-c2nonc2N)c1CN1CCC(C)CC1,0,0,-9,-12,0,0
CC1(C)CC(c2nc(-c3ccc([N+](=O)[O-])cc3)cs2)CCO1 (configuration not stated),-34,0,-6,-1,34,-42*
Cc1ccc(OCCOCCn2cnc3ccccc3c2=O)c([N+](=O)[O-])c1,-19,0,-6,0,19,-7
Fc1ccc(OCc2nc(-c3ccncc3)n[nH]2)cc1,13,0,-17,-5,-13,10
COc1ccc(NC(=O)COC(=O)c2cc(C)oc2C)c([N+](=O)[O-])c1,-19,0,-15,1,19,22
CCOC(=O)c1c(C)[nH]c(C(=O)OCC(=O)N(CC)c2c(N)n(Cc3ccccc3)c(=O)[nH]c2=O)c1C,-59,0,8,-13,59,-6
COc1cc(C=NNC(=O)c2ccc(NS(=O)(=O)c3cccs3)cc2)cc(Br)c1O,-7,0,-8,-4,7,-31*
CC(=O)Nc1ccc(C=NNC(=O)c2ccc(NS(=O)(=O)c3cccs3)cc2)cc1,11,0,-1,10,-11,0
O=C(CCl)Nc1ccccc1C(=O)c1ccccc1,-5,0,6,-7,5,8
N#C/C(=C\c1ccc([N+](=O)[O-])o1)c1nc2ccccc2[nH]1,.,62*,.,.,.,-11
COc1ccc(S(=O)(=O)Nc2cccc(-c3ccc(N4CCCCCC4)nn3)c2)cc1OC,-25,0,4,-2,25,6
NNC(=O)c1sc2cc(C(F)(F)F)cnc2c1-c1cccs1,-61,0,-13,-11,61,-3
SMILES,SR-BI uptake up,XiGFP reactiv,PvdQ inh,dFosB act,SR-BI DiI inh,Ecoli rRNA inh
CN(C)/C=C/C(=O)c1ccc2noc(-c3ccc(F)cc3)c2c1,-87,0,-7,-3,87*,-1
CCn1c(SCc2cccc(F)c2)nc2c(c1=O)SCC2,-18,0,11,-8,18,-35*
COc1ccccc1C(=O)NNC(=O)C1CCN(C(=O)OC(C)(C)C)CC1,-1,0,0,-4,1,8
Cc1ccc(O)c(-c2cc(C(=O)Nc3ccc(S(=O)(=O)Nc4nccc(C)n4)cc3)[nH]n2)c1,-20,0,9,10,20,-29*
CCOC(=O)Cn1c(=NC(=O)c2ccc([N+](=O)[O-])s2)sc2ccccc21,-68,18*,-1,3,68,.
COc1ccc(C(=O)Nc2ccc(Oc3ncnc4sc(-c5ccccc5)cc34)cc2)cc1OC,-66,0,-11,-7,66,.
CN(C)C(=O)[C@H]1[C@H](CO)[C@H]2Cn3c(ccc(C4=CCCC4)c3=O)[C@@H]1N2S(=O)(=O)c1cn(C)cn1,.,0,.,.,.,1
CN(C)c1ccc(C=c2c3cc([N+](=O)[O-])ccc3n3c2cc(-c2ccccc2)[n+]3C)cc1,-84,0,-4,14,84*,-5
COc1ccc(-n2c(=O)c3c4c(sc3n3c(=S)[nH]nc23)CCC4)cc1,-6,0,-10,-6,6,-25*
O=C(O)CSc1ncccn1,.,53*,7,4,.,7
COC(=O)C1=C(C(=O)OC)SC(=C2C(=S)C(C)(C)N(C(=O)C3CC3)c3ccccc32)S1,-97,.,-4,-8,97*,.
Cc1ccc(NS(=O)(=O)c2ccc3c(c2)NC(=O)CCS3)cc1F,9,0,10,-4,-9,-8
C/C=C/c1ccc2c(c1)O[C@@H](CN(C)C(=O)Nc1ccc(C(F)(F)F)cc1)[C@@H](C)CN([C@H](C)CO)S2(=O)=O,.,0,.,.,.,-2
